A1 apoptosis 2 – blocks A1, raising caspase activity. MEF A1-2A-BIM cells, caspase-Glo luminescence, 3 h; percent of clofoctol response, DMSO zero. caspase activation, % (no concentration beside the values). 24,000 tested, under 10 active; in the data active = caspase activation above about 5.9%; inconclusive = no clear call, values can overlap the other calls; inactive = below about 2.2%
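Material: mouse embryonic fibroblasts co-expressing A1 and BIM (A1-2A-BIM), primed for A1 dependence / Quantity: 2500 cells/well / Buffer or medium: RPMI-1640 growth medium with 10% FBS / Doses: 50 nL compound per well, pinned / Schedule: 3 h compound exposure at 37 °C / Signal: Caspase-Glo luminescence (DEVD substrate) / Measure: Caspase-3/7 activation, seen as rise in luminescence signal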
T cruzi HTS – intracellular Trypanosoma cruzi inhibition | AID 651903 | activity score (inhibition), % at 5.01 µM | intracellular Trypanosoma cruzi in host cells, plate reader | hit rate 4.9% among 22,000; in the data active = activity score above about 55%; inconclusive = no clear call, values can overlap the other calls;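 note: parasites and compound incubated about four days before reading; 0% = median of neutral control wells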
INS-1E rescue – preserves ATP levels in cytokine-treated INS-1E cells | protection from cytokine-induced ATP loss, % at 10 µM | AID 488910 | hit rate 0.1% among 20,000 | INS-1E cytokine-induced death, ATP luminescence, 48 h; normalised: neutral wells 0, positive control 100;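 active = mean replicate protection from cytokine-induced ATP loss at least 50% and at least 75% of replicates each reaching 50%; inconclusive = meets only one of the two criteria, mean or replicate share; inactive = fails both the mean and replicate share criteria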
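Assay system: INS-1E rat insulinoma cells. Amount: 8000 cells per well. Medium: phenol-red-free RPMI with 5% fetal bovine serum. Reagent: IL-1β, TNF-α and IFN-γ cytokine mix. Doses: one compound concentration, pin transfer. Schedule: 48 h co-treatment, 10 min post-lysis read. Detection: CellTiter-Glo luminescence measuring cellular ATP.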
Starred values were filed as active, the others as inactive; ? = inconclusive; . = not tested or not shown. Only a selection was taken, and hits are over-represented in it overall.

SMILES	A1 apoptosis 2	T cruzi HTS	INS-1E rescue
C[C@H]1CN([C@@H](C)CO)C(=O)CCCn2nncc2CO[C@H]1CN(C)Cc1ccc(Oc2ccccc2)cc1	-1.0	-13.9	.
O=C(NO)c1cccc(C(=O)N/N=C/c2cccnc2Br)c1	-2.3	-1.3	-7.7
COc1ccc(S(=O)(=O)Nc2ccc3c(c2)CC(=O)N([C@H](C)CO)C[C@@H](C)[C@@H](CN(C)S(=O)(=O)c2cccs2)O3)cc1	-1.1	76.8*	-1.1
C[C@@H]1CN([C@@H](C)CO)C(=O)c2cccc(NC(=O)Nc3ccc(C(F)(F)F)cc3)c2O[C@H]1CN(C)Cc1ccc(Oc2ccccc2)cc1	-1.0	52.4	-54.9
Cc1ccc(S(=O)(=O)N(C)C[C@H]2Oc3ccc(NS(=O)(=O)c4ccc(F)cc4)cc3CC(=O)N([C@H](C)CO)C[C@@H]2C)cc1	-0.8	.	.
O=C(NO)c1cccc(C(=O)N/N=C/c2cccc(Br)c2)c1	0.2	0.6	-8.7
C[C@@H]1CN([C@@H](C)CO)C(=O)Cc2cc(N(C)C)ccc2O[C@@H]1CN(C)Cc1ccc(C(F)(F)F)cc1	1.4	-17.8	-5.4
Cc1noc(C)c1S(=O)(=O)Nc1ccc2c(c1)CC(=O)N([C@H](C)CO)C[C@@H](C)[C@H](CN(C)Cc1ccc(Oc3ccccc3)cc1)O2	.	69.4*	-7.2
O=C(CCCCCCC(=O)NN=C1CCCC1)NO	0.2	.	.
C[C@@H]1CN([C@@H](C)CO)C(=O)Cc2cc(NS(=O)(=O)c3ccc(F)cc3)ccc2O[C@H]1CN(C)Cc1ccccc1	-0.5	.	.
C[C@@H]1CN([C@H](C)CO)C(=O)c2cccc(NS(=O)(=O)c3ccc(Cl)cc3)c2O[C@H]1CN(C)Cc1ccc(Oc2ccccc2)cc1	-0.9	58.2*	-0.1
O=C(CCCCCCC(=O)Nc1ccccc1O)N/N=C/c1ccoc1	.	-3.3	4.2
CN(C)CCCCNC(=O)[C@@H]1C[C@@H]2C(=O)N[C@@H](Cc3ccccc3)C(=O)N2[C@@H]1c1ccc(O)cc1	-0.1	.	.
COc1ccc(S(=O)(=O)N(C)C[C@H]2Oc3c(NC(=O)c4nc5ccccc5s4)cccc3C(=O)N([C@@H](C)CO)C[C@@H]2C)cc1	.	62.8*	-11.2
C[C@@H]1CN([C@H](C)CO)C(=O)c2cccc(NC(=O)c3ccncc3)c2O[C@H]1CN(C)Cc1ccc(Cl)c(Cl)c1	-0.7	75.9*	0.8
C[C@@H]1CCCCO[C@H](CN(C)Cc2ccc3c(c2)OCO3)[C@@H](C)CN([C@H](C)CO)C(=O)c2cc(NC(=O)Nc3ccc(C(F)(F)F)cc3)ccc2O1	-0.1	78.4*	-42.3
C[C@@H]1CN([C@H](C)CO)C(=O)c2cc(NC(=O)Nc3ccc(C(F)(F)F)cc3)ccc2O[C@@H](C)CCCCO[C@H]1CN(C)Cc1ccc(C(F)(F)F)cc1	0.6	.	.
C[C@H]1CN([C@@H](C)CO)C(=O)c2cccc(NC(=O)c3nc4ccccc4s3)c2O[C@H]1CN(C)S(=O)(=O)c1ccccc1	.	76.7*	-39.2
C[C@H]1CN([C@@H](C)CO)C(=O)Cc2cc(NS(=O)(=O)c3ccc(F)cc3)ccc2O[C@@H]1CN(C)Cc1ccc(Oc2ccccc2)cc1	2.3	65.7*	-18.7
COC(=O)C(CC#Cc1ccc2c(c1)[C@]1(C(=O)N2)[C@H](c2ccc(O)cc2)N2[C@H](c3ccccc3)[C@H](c3ccccc3)OC(=O)[C@H]2[C@@H]1C(N)=O)C(=O)OC	-1.3	.	.
COc1cc(O)cc(OC)c1/C=N/NC(=O)CCCCCCC(=O)Nc1ccccc1O	-1.9	-14.3	-1.9
C[C@H]1CN([C@@H](C)CO)C(=O)c2cccc(NC(=O)c3nc4ccccc4s3)c2O[C@@H]1CN(C)S(=O)(=O)c1cccs1	1.4	25.0	-7.7
O=C(N/N=C/c1ccc([N+](=O)[O-])c(O)c1)c1ccccc1O	.	-8.9	-26.1
C[C@@H]1CN([C@H](C)CO)C(=O)c2cccc(NC(=O)Nc3cccc4ccccc34)c2O[C@@H]1CN(C)Cc1ccc2c(c1)OCO2	-1.3	-12.7	-16.8
C[C@H]1CN([C@@H](C)CO)C(=O)Cc2cc(N(C)C)ccc2O[C@@H]1CN(C)Cc1ccc(C(F)(F)F)cc1	1.1	73.8*	1.7
C[C@H](CO)N1C[C@H](C)[C@@H](CN(C)Cc2ccc(-c3ccccc3)cc2)Oc2ccc(NC(=O)Nc3ccc(F)cc3)cc2CC1=O	0.2	.	.
C[C@@H]1CN([C@H](C)CO)C(=O)c2cc(NC(=O)Nc3cccc4ccccc34)ccc2O[C@H]1CN(C)Cc1ccc(Cl)c(Cl)c1	-1.5	58.0*	-34.1
COc1cc(Br)cc(/C=N/NC(=O)c2ccc(C(=O)NO)cc2)c1O	-2.9	-10.1	31.9
O=C(NO)c1cccc(C(=O)N/N=C/c2cc(O)ccc2O)c1	-1.4	27.4	20.7

Bioassay records from PubChem BioAssay.
